pKi: −log10 of the molar value. Activity calls are given as the source filed them. The rule behind the calls is not given here.
Legend:
Rattus norvegicus [1] = assay: Effective dose for half-maximal decrease in the accumulation of 5-hydroxytryptophan (5-HTP) in reserpinized rat brain striatal area by po administration; Partial response at the highest dose tested; assay type: functional, organism-based
Procedure, shortened: (§1)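 Male Sprague-Dawley rats (200-300 g) got reserpine 5 mg/kg sc 18 h before. The test drug (saline) was given sc or po (po rats fasted 18 h), with NSD 1015, 30 min before decapitation. DOPA and 5-HTP in limbic, striatal and hemispheral tissue were measured by HPLC-ED. ED50 (half-maximal decrease) was taken from 4-6-dose curves, with deviation estimated graphically from SEM.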

[2] = (§2) Effective dose for half-maximal decrease in the accumulation of 5-hydroxytryptophan (5-HTP) in reserpinized rat brain hemispheral area by po administration; assay type: functional; procedure, shortened: as §1
[3] = target: T1, Dopamine receptor (Rattus norvegicus) (UniProt P25115+P19020+P30729+P18901+P61169); assay: Effective dose for half-maximal decrease in the accumulation of DOPA in reserpinized rat brain limbic area by sc administration; assay type: functional, organism-based; procedure, shortened: as §1
[4] = target: T2, 5-hydroxytryptamine receptor 1A (Rattus norvegicus, UniProt P19327); assay: Binding affinity against 5-hydroxytryptamine 1A receptor in homogenated rat brain tissue, using by [3H]8-OH-DPAT as radioligand; assay type: tissue-based
T2 sequence (P19327 whole entry): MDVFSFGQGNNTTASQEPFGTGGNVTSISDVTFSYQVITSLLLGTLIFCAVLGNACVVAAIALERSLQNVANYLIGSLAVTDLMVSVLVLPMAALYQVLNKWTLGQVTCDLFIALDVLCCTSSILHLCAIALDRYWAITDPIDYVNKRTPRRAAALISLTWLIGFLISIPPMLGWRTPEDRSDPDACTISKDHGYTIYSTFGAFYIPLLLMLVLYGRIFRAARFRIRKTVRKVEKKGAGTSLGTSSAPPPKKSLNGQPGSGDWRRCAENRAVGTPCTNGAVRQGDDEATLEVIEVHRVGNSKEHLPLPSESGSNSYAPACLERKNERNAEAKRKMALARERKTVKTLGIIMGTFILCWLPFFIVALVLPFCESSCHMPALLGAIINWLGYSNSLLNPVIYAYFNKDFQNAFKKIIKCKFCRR
Procedure, shortened: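 Rat brain homogenate was washed and preincubated in 50 mM Tris (pH 8.0) containing NaCl, CaCl2 and MgCl2, plus 10 μM pargyline. Nonspecific binding was defined with 10 μM 5-HT. Six drug concentrations (10⁻⁴-10⁻⁹ M) were tested, triplicate or single run. IC50 came from a semilog plot with linear regression.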

[5] = (§3) Effective dose for half-maximal decrease in the accumulation of 5-hydroxytryptophan (5-HTP) in reserpinized rat brain limbic area by po administration; assay type: functional; procedure, shortened: as §1
[6] = target: T1, Dopamine receptor (Rattus norvegicus); assay: Effective dose for half-maximal decrease in the accumulation of DOPA in reserpinized rat brain hemispheral area by sc administration; Partial response at the highest dose tested; assay type: functional, organism-based; procedure, shortened: as §1
Rattus norvegicus [7] = assay: Effective dose for half-maximal decrease in the accumulation of 5-hydroxytryptophan (5-HTP) in reserpinized rat brain limbic area by sc administration; Inactive; assay type: functional, organism-based; procedure, shortened: as §1
[8] = target: T1, Dopamine receptor (Rattus norvegicus); assay: Effective dose for half-maximal decrease in the accumulation of DOPA in reserpinized rat brain striatal area by sc administration; assay type: functional, organism-based; procedure, shortened: as §1
D(2) dopamine receptor [9] = target: T3, D(2) dopamine receptor (Rattus norvegicus, UniProt P61169); assay: Binding affinity against dopamine receptor D2 in homogenated rat brain tissue, using by ([3H]N00437) as radioligand; assay type: tissue-based
T3 sequence (P61169 whole entry): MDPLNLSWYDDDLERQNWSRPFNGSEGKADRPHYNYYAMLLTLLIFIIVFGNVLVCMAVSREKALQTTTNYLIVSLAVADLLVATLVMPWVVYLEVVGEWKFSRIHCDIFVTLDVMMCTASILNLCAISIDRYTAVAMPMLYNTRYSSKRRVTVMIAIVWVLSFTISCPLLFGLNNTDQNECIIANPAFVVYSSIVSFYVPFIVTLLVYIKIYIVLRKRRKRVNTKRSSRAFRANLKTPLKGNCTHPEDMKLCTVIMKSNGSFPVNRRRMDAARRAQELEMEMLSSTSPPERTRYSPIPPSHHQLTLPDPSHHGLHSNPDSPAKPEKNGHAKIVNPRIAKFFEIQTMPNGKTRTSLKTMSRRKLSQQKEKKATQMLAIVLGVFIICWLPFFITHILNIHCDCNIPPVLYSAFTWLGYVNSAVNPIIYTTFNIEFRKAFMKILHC
Procedure, shortened: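 Striata from male Wistar rats were washed in Tris (pH 7.5) containing EDTA, KCl and CaCl2. Tissue (1.25 mg original) was incubated with 0.2 nM [3H]-N-0437 (final) for 90 min at 25 °C, then filtered and counted by scintillation. Nonspecific binding was defined with 1 μM 6,7-ADTN. IC50 was read from a hand-fitted sigmoid curve, in triplicate.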

[10] = target: T1, Dopamine receptor (Rattus norvegicus); assay: Effective dose for half-maximal decrease in the accumulation of DOPA in reserpinized rat brain limbic area by po administration; assay type: functional, organism-based; procedure, shortened: as §1
D(2) dopamine receptor [11] = target: T3, D(2) dopamine receptor; assay: Binding affinity against dopamine receptor D2 in rat brain tissue using [3H]spiperone; assay type: tissue-based
Procedure, shortened: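 Rat striatal membranes were prepared in 50 mM potassium phosphate (pH 7.4). They were incubated with 0.5 nM [3H]spiperone (3 mg original tissue) for 10 min at 37 °C. Specific binding was defined with 10 μM 6,7-ADTN. Six drug concentrations (10⁻⁴-10⁻⁹ M) were tested, in triplicate or in a single experiment.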

Rattus norvegicus [12] = assay: post-synaptic agonistic effects by increase in locomotor activity at the dose of 50 umol/kg, sc in reserpinized rat; assay type: functional
[13] = Area under curve ratio was determined (po/iv); assay type: functional
Procedure, shortened: (§4)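 Male Sprague-Dawley rats (300 g) with arterial catheters were dosed 24 h after surgery. Doses: 40 μmol/kg po by gavage and 5 μmol/kg iv, or 20 po and 1 iv. Po rats were fasted 18 h. Blood was sampled from 5 min to 12 h and measured by GC-MS after extraction at pH 11 against an internal standard, samples in duplicate. AUC po/iv came from n = 4 per route. Half-life was read graphically from the oral elimination phase.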

[14] = target: T1, Dopamine receptor (Rattus norvegicus); assay: Effective dose for half-maximal decrease in the accumulation of DOPA in reserpinized rat brain striatal area by po administration; assay type: functional, organism-based; procedure, shortened: as §1
Rattus norvegicus [15] = assay: Effective dose for half-maximal decrease in the accumulation of 5-hydroxytryptophan (5-HTP) in reserpinized rat brain hemispheral area by sc administration; Partial response at the highest dose tested; assay type: functional, organism-based; procedure, shortened: as §1
[16] = Half-lives were estimated from the elimination phase of the blood conc-time curve after oral administration; assay type: ADME, organism-based; settings: whole blood; procedure, shortened: as §4
Rattus norvegicus [17] = species on record: Rattus norvegicus; assay: DA agonist induced behavior was charecterised by increased locomotion, sniffing and licking.++ indicates high intensity of behavioral effect; assay type: functional, organism-based
Procedure, shortened: (§5)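 Male Sprague-Dawley rats (200-300 g) given reserpine 5 mg/kg sc in the neck 18 h before testing. The test compound, in 0.9% saline, was given sc in the neck (n = 4-5). Rats were placed singly in photocell motility meters right after dosing. Counts were recorded over 30 min, alongside gross behavioural observation of 5-HT and DA signs. Statistics: ANOVA with Fischer's PLSD versus reserpine controls.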

Rattus norvegicus [18] = assay: Effective dose for half-maximal decrease in the accumulation of 5-hydroxytryptophan (5-HTP) in reserpinized rat brain striatal area by sc administration; Partial response at the highest dose tested; assay type: functional, organism-based; procedure, shortened: as §1
Rattus norvegicus [19] = assay: Effective dose for half-maximal decrease in the accumulation of 5-hydroxytryptophan (5-HTP) in reserpinized rat brain hemispheral area by sc administration; Inactive; assay type: functional, organism-based; procedure, shortened: as §1
[20] = target: T1, Dopamine receptor (Rattus norvegicus); assay: (§6) Effective dose for half-maximal decrease in the accumulation of DOPA in reserpinized rat brain hemispheral area by sc administration; Inactive; assay type: functional, organism-based; procedure, shortened: as §1
[21] = target: T1, Dopamine receptor (Rattus norvegicus); assay: Effective dose for half-maximal decrease in the accumulation of DOPA in reserpinized rat brain hemispheral area by po administration; assay type: functional, organism-based; procedure, shortened: as §1
[22] = (§7) Effective dose for half-maximal decrease in the accumulation of 5-hydroxytryptophan (5-HTP) in reserpinized rat brain striatal area by po administration; assay type: functional; procedure, shortened: as §1
Rattus norvegicus [23] = assay: Effective dose for half-maximal decrease in the accumulation of 5-hydroxytryptophan (5-HTP) in reserpinized rat brain striatal area by sc administration; Inactive; assay type: functional, organism-based; procedure, shortened: as §1
Rattus norvegicus [24] = species on record: Rattus norvegicus; assay: DA agonist induced behavior was charecterised by increased locomotion, sniffing and licking.+ indicates low intensity of behavioral effect; assay type: functional, organism-based; procedure, shortened: as §5
Rattus norvegicus [25] = assay: post-synaptic agonistic effects by increase in locomotor activity at the dose of 12.5 umol/kg, sc in reserpinized rat (p<0.005); assay type: functional; procedure, shortened: as §5
Rattus norvegicus [26] = assay: post-synaptic agonistic effects by increase in locomotor activity at the dose of 1.0 umol/kg, sc in reserpinized rat; assay type: functional; procedure, shortened: as §5
Rattus norvegicus [27] = assay: Effective dose for half-maximal decrease in the accumulation of DOPA in reserpinized rat brain limbic area by sc administration; Inactive; assay type: functional, organism-based; procedure, shortened: as §1
Rattus norvegicus [28] = assay: as §2; assay type: functional; procedure, shortened: as §1
Rattus norvegicus [29] = assay: post-synaptic agonistic effects by increase in locomotor activity at the dose of 0.2 umol/kg, sc in reserpinized rat (p<0.005); assay type: functional; procedure, shortened: as §5
Rattus norvegicus [30] = assay: Effective dose for half-maximal decrease in the accumulation of DOPA in reserpinized rat brain limbic area by po administration; Partial response at the highest dose tested; assay type: functional, organism-based; procedure, shortened: as §1
Rattus norvegicus [31] = assay: Effective dose for half-maximal decrease in the accumulation of DOPA in reserpinized rat brain striatal area by po administration; Partial response at the highest dose tested; assay type: functional, organism-based; procedure, shortened: as §1
Rattus norvegicus [32] = assay: as §3; assay type: functional; procedure, shortened: as §1
Rattus norvegicus [33] = assay: as §6; assay type: functional, organism-based; procedure, shortened: as §1
Rattus norvegicus [34] = assay: Effective dose for half-maximal decrease in the accumulation of 5-hydroxytryptophan (5-HTP) in reserpinized rat brain striatal area by sc administration; assay type: functional; procedure, shortened: as §1
Rattus norvegicus [35] = assay: Effective dose for half-maximal decrease in the accumulation of 5-hydroxytryptophan (5-HTP) in reserpinized rat brain hemispheral area by sc administration; assay type: functional; procedure, shortened: as §1
Rattus norvegicus [36] = assay: as §7; assay type: functional; procedure, shortened: as §1
Rattus norvegicus [37] = assay: Effective dose for half-maximal decrease in the accumulation of DOPA in reserpinized rat brain striatal area by sc administration; Inactive; assay type: functional, organism-based; procedure, shortened: as §1
Rattus norvegicus [38] = assay: Effective dose for half-maximal decrease in the accumulation of 5-hydroxytryptophan (5-HTP) in reserpinized rat brain limbic area by sc administration; assay type: functional; procedure, shortened: as §1

CCCN(CCC)C1CCc2c(cccc2OS(=O)(=O)C(F)(F)F)C1 (stereo not given)
ED50 (Rattus norvegicus [1]): Weak activity
ED50 [2]: 5.4 µmol/kg
ED50 [3]: 0.4 µmol/kg
pKi [4]: 6.80
ED50 [5]: 3 µmol/kg
ED50 [6]: Weak activity
ED50 (Rattus norvegicus [7]): inactive
ED50 [8]: 0.5 µmol/kg
pKi (D(2) dopamine receptor [9]): 7.55
ED50 [10]: 6.2 µmol/kg
pKi (D(2) dopamine receptor [11]): 7.19
Counts/30 min (Rattus norvegicus [12]): 170
Ratio [13]: 8.5
ED50 [14]: 7.9 µmol/kg
ED50 (Rattus norvegicus [15]): Weak activity
half-life [16]: 1.5 h
Behavioral observation (Rattus norvegicus [17]): Active
ED50 (Rattus norvegicus [18]): Weak activity

CCCN(CCC)C1CCc2c(cccc2OC)C1 (stereo not given)
ED50 [2]: 0.3 µmol/kg
ED50 (Rattus norvegicus [19]): inactive
ED50 [3]: 0.01 µmol/kg
pKi [4]: 6.36
ED50 [5]: 0.4 µmol/kg
ED50 [20]: inactive
ED50 (Rattus norvegicus [7]): inactive
ED50 [21]: 0.3 µmol/kg
ED50 [8]: 0.02 µmol/kg
ED50 [10]: 0.2 µmol/kg
pKi (D(2) dopamine receptor [11]): 7.00
ED50 [22]: 0.5 µmol/kg
ED50 (Rattus norvegicus [23]): inactive
ED50 [14]: 0.2 µmol/kg

CCCN(CCC)C1CCc2cc(OS(=O)(=O)C(F)(F)F)ccc2C1 (stereo not given)
ED50 (Rattus norvegicus [19]): inactive
ED50 [3]: 2 µmol/kg
pKi [4]: 4.80
Behavioral syndrome (Rattus norvegicus [24]): Partially active
ED50 [20]: inactive
ED50 (Rattus norvegicus [7]): inactive
ED50 [8]: 1.3 µmol/kg
pKi (D(2) dopamine receptor [9]): 7.00
pKi (D(2) dopamine receptor [11]): 5.80
ED50 (Rattus norvegicus [23]): inactive
Counts/30 (Rattus norvegicus [25]): 80 min

CCCN(CCC)C1CCc2ccc(O)cc2C1 (stereo not given)
ED50 (Rattus norvegicus [19]): inactive
ED50 [3]: 0.03 µmol/kg
pKi [4]: 5.55
Behavioral observation (Rattus norvegicus [24]): Partially active
ED50 [20]: inactive
ED50 (Rattus norvegicus [7]): inactive
Counts/30 (Rattus norvegicus [26]): 160 counts/30 min
ED50 [8]: 0.03 µmol/kg
ED50 (Rattus norvegicus [23]): inactive

CCCN(CCC)C1CCc2cccc(O)c2C1 (stereo not given) [8-OH-DPAT]
ED50 (Rattus norvegicus [27]): inactive
ED50 (Rattus norvegicus [28]): 7.6 µmol/kg
Counts/30 (Rattus norvegicus [29]): 66 counts/30 min
ED50 (Rattus norvegicus [30]): Weak activity
ED50 (Rattus norvegicus [31]): Weak activity
ED50 (Rattus norvegicus [32]): 3 µmol/kg
ED50 (Rattus norvegicus [33]): inactive
ED50 (Rattus norvegicus [34]): 0.04 µmol/kg
ED50 (Rattus norvegicus [35]): 0.07 µmol/kg
ED50 (Rattus norvegicus [36]): 7.9 µmol/kg
ED50 (Rattus norvegicus [37]): inactive
half-life ([16]; rat): 1.2 h
ED50 (Rattus norvegicus [38]): 0.05 µmol/kg

Reference: ChEMBL document CHEMBL1126882, “Orally active central dopamine and serotonin receptor ligands: 5-, 6-, 7-, and 8-[[trifluoromethyl)sulfonyl]oxy]-2-(di-n-propylamino)tetralins and the formation of active metabolites in vivo” (J Med Chem, 1993)
